Among the data in ChEMBL document CHEMBL1139478, “Piperazinobenzopyranones and phenalkylaminobenzopyranones: potent inhibitors of breast cancer resistance protein (ABCG2)” (J Med Chem, 2005) are Fluorescence intensity, viability and Activity values, retold here.

Data set [1] addresses T1, Broad substrate specificity ATP-binding cassette transporter ABCG2 (Homo sapiens, UniProt Q9UNQ0).
T1 sequence (Q9UNQ0 whole entry): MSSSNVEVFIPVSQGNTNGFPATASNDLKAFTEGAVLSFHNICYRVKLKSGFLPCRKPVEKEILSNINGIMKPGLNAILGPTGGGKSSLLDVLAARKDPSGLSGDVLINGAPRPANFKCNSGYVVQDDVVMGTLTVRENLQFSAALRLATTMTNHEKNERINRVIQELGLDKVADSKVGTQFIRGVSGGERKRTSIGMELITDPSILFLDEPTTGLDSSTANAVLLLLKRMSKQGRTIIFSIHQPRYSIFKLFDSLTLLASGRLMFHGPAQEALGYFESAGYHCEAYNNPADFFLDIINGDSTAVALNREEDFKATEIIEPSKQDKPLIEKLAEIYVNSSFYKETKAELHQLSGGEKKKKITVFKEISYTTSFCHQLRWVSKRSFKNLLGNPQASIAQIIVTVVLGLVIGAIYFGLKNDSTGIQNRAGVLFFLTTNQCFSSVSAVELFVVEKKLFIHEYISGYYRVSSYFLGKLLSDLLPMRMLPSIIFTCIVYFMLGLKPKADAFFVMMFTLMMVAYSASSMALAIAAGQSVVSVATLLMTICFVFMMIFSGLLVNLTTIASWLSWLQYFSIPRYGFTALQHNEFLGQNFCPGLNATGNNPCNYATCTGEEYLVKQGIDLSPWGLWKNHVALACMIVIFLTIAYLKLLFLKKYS
Nature of the data set: Inhibition of BCRP expressed in mitoxantrone-resistant human HCT116 cells assessed as increase in mitoxantrone accumulation at 10 uM after 15 mins. The format is cell-based. The note with it: hct-116, 0.25 h. The method in brief: (§1)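 HCT116/R cells from ~90% confluent flasks, trypsinized, washed and resuspended at 10^6 cells/mL in serum-free RPMI. Preincubated 15 min at 37 °C with modulator (10 to 0.1 μM final, from 10 mM DMSO stock), then 3 μM mitoxantrone added for 30 min. Stopped with ice-cold PBS, washed; intracellular mitoxantrone by flow cytometry (488 nm excitation, 670 nm band-pass), mean fluorescence intensity in arbitrary units.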

Data set [2] can be described thus: Cytotoxicity against mitoxantrone-sensitive human HCT116 cells at 10 uM assessed as viable cells after 48 hrs. The format is cell-based, HCT-116. As to conditions: read-out: Activity; call rule not given here. In short, it runs like this: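 HCT116/S cells exposed to compound at 10, 1 and 0.1 μM; cell cycle distribution (G0/G1, S, G2/M) and viability by flow cytometry after trypsin/spermine detergent buffer 10 min room temperature, trypsin inhibitor plus ribonuclease A 10 min, then PI 10 min, read immediately.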

In data set [3] the test system is HCT-116. Description: Potentiation of mitoxantrone-induced cytotoxicity in mitoxantrone-resistant human HCT116 cells at 10 uM assessed as dead cells after 48 hrs by flow cytometry. The format is cell-based. The note with it: hct-116, 48 h. The method in brief:
(§2)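 After 24 h attachment, HCT116/R medium replaced with fresh medium holding 1 μM mitoxantrone plus modulator (10, 1, 0.1 μM); 48 h at 37 °C, PBS washes. Dead cells by propidium iodide uptake (2 μg/mL) in unfixed cells, FSC/FL2 flow cytometry; apoptosis by annexin V-FITC/PI staining, 10 min room temperature, flow cytometry; viable, apoptotic and dead percentages reported.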
(In general: In flow cytometry, cells or beads pass a laser one at a time.)

Data set [4] relates to HCT-116. Description: Potentiation of mitoxantrone-induced cytotoxicity in mitoxantrone-resistant human HCT116 cells at 10 uM assessed as apoptotic cells after 48 hrs by flow cytometry. The format is cell-based. The note with it: hct-116, 48 h. The method in brief: as §2
Data set [5] addresses T1, Broad substrate specificity ATP-binding cassette transporter ABCG2. Description: Inhibition of BCRP expressed in mitoxantrone-resistant human HCT116 cells assessed as increase in mitoxantrone accumulation at 1 uM after 15 mins. The class given is cell-based. As to conditions: hct-116, 0.25 h. The method in brief:
as §1

Turning to `CCN1CCN(C(=O)c2cc(=O)c3c(O)cccc3o2)CC1`, in data set [1], the Fluorescence intensity is 108 a.u.
Still for that read-out and setting: with `O=C(c1cc(=O)c2c(O)cccc2o1)N1CCN(CC2CCCCC2)CC1` the figure was 92 a.u; with `COc1ccc(CNC(=O)c2cc(=O)c3c(O)cccc3o2)cc1OC`, 197 a.u; with `CCCN1CCN(C(=O)c2cc(=O)c3c(O)cccc3o2)CC1`, 104 a.u.
For the compound `Cc1ccc(NC(=O)c2ccc(CN3CCN(C)CC3)cc2)cc1Nc1nccc(-c2cccnc2)n1` [IMATINIB], the Fluorescence intensity in data set [1] is 334 a.u.
The same measure, in the same setting: the same measure for `CCCCCN1CCN(C(=O)c2cc(=O)c3c(O)cccc3o2)CC1`: 225 a.u; for `CC(C)CN1CCN(C(=O)c2cc(=O)c3c(O)cccc3o2)CC1`: 92 a.u.
The same measure, in the same setting: the same measure for `COc1ccc2c3c([nH]c2c1)[C@H](C=C(C)C)N1C(=O)[C@@H]2CCCN2C(=O)[C@@H]1C3` [FUMITREMORGIN]: 315 a.u.
For `CC(C)(C)OC(=O)N1CCN(C(=O)c2cc(=O)c3c(O)cccc3o2)CC1`, the viability at 48 h, 10 µM in data set [2] was found to be 60%. Moreover, the Fluorescence intensity in data set [1] turned out to be 179 a.u.
As for `CCCCN1CCN(C(=O)c2cc(=O)c3c(O)cccc3o2)CC1`, the viability at 48 h, 10 µM in data set [2] is 60%. Besides, the Activity in data set [3] came out at 22%; in data set [4], 27%. Moreover, the Fluorescence intensity in data set [1] amounted to 223 a.u.
Take `COc1ccc(CCNC(=O)c2cc(=O)c3c(O)cccc3o2)cc1`: the Activity in data set [3] is given as 8%; in data set [4], 42%; in data set [5] it was “Active”. In addition, in data set [1], the Fluorescence intensity amounted to 320 a.u.
Consider `O=C(c1cc(=O)c2c(O)cccc2o1)N1CCNCC1`, for which, in data set [1], the Fluorescence intensity worked out at 86 a.u.
`O=C(NCCc1ccccc1)c1cc(=O)c2c(O)cccc2o1`: the viability at 48 h, 10 µM in data set [2] came out at 60%. Further, the Fluorescence intensity in data set [1] is 282 a.u.
Regarding `COc1ccc(CCNC(=O)c2cc(=O)c3c(O)cccc3o2)cc1OC`, the viability at 48 h, 10 µM in data set [2] was determined as 60%. In addition, in data set [1], the Fluorescence intensity is 315 a.u. Besides, in data set [5], the result was Active.
As for `O=C(c1cc(=O)c2c(O)cccc2o1)N1CCN(CCO)CC1`, in data set [1], the Fluorescence intensity came to 72 a.u.
On the same count and under the same terms, with `CC(=O)N1CCN(C(=O)c2cc(=O)c3c(O)cccc3o2)CC1` the figure was 112 a.u.
